The sample as a whole holds a higher share of hits than the screen did.
MMP-13 inhibitor – human MMP13 inhibitors, primary screen, biochemical, FRET peptide cleavage | 65,000 compounds, 0.07% hits | inhibition, % at 4 µM | AID 570, 2006 | MMP-13 fTHP FRET cleavage, Mca fluorescence | Collagenase 3 (Homo sapiens), P45452;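 active = inhibition above the mean of compound-free control plate wells plus 3 SD, cut at about 14% in these data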;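 also: 0% = DMSO wells and 100% = wells with reference MMP-13 inhibitor after basal subtraction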
AP complement – alternative complement pathway inhibitors, primary screen, biochemical, ELISA, human serum, orthogonally pooled compounds; 62,000 compounds, 0.08% hits; inhibition, % at 5 µM; LPS-coated ELISA, C3 deposition; tested in compound mixtures;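 active = inhibition above 30% in each of the two pooled mixtures holding the compound, so the lower value exceeds 30%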;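 also: 0% = serum in Mg-EGTA without compound and 100% = EDTA serum blank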
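Medium: diluted human serum in Mg2+-EGTA GVB++. Assay system: human serum complement alternative pathway, C3 deposition onto LPS. Also added: Plate-bound LPS. Technique: Anti-C3 ELISA, OD 450 nm. Measure: percent inhibition. Incubation: 1 h at 37 °C. Dosing: 5 µM each compound, pools of ten, 50 µM per pool.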
Candida biofilm – clotrimazole potentiators killing Candida biofilms, primary screen, with clotrimazole, Alamar Blue | C. albicans biofilm + clotrimazole | inhibition, % at 6 µM | 85,000 compounds, 0.14% hits | AID 834, 2007;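 active = inhibition above 20%; inactive = inhibition below 20%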;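 also: preformed 24 hr biofilms exposed to compound for 48 hr; 0% = biofilm without compound and 100% = blank killed by clotrimazole plus chlorhexidine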
hDAT+cocaine – changed hDAT dopamine uptake under cocaine IC80, either direction, primary screen, cocaine antagonist project, cell-based, LLC-PK1 hDAT, [14C]-dopamine uptake, MLSMR. B-score at 10 µM. Sodium-dependent dopamine transporter (Homo sapiens), Q01959. LLC-PK1 hDAT cells, [14C]-dopamine uptake with cocaine IC80; actives deviate in either direction. 110,000 compounds, 1.3% hits;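 active = Z score or B-score, a plate-position-corrected score, falls beyond the plate's 99.7% confidence bounds, in either direction; inactive = both scores lie inside the 99.7% bounds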;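 also: scored against the spread of the other compound wells on the same plate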
Target sequence (Q01959 whole entry, looked up): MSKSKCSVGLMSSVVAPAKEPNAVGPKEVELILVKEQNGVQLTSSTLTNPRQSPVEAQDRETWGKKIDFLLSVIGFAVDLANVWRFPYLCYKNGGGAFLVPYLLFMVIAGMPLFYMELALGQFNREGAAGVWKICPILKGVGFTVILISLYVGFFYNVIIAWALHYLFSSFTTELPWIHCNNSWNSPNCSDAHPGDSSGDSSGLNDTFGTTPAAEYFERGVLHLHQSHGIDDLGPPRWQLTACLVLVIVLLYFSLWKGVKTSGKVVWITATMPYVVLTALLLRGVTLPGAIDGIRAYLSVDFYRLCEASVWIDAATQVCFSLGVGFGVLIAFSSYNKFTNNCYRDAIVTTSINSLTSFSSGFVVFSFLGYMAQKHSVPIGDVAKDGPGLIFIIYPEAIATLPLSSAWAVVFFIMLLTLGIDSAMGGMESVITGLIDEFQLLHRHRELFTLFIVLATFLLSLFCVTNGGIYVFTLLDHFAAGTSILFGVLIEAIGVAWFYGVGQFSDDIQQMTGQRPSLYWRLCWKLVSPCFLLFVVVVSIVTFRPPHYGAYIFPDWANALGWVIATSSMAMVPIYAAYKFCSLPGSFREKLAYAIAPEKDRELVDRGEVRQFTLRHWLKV
D1 mod – D1 CRE-luciferase signal change, two-sided – cell-based, HEK293 D1, dopamine EC30, D1 allosteric modulator project, primary screen | AID 641, 2007 | 58,000 compounds, 5.9% hits | D(1A) dopamine receptor (Homo sapiens), P21728 | dopamine EC30 potentiation; actives deviate in either direction | B-score at 10 µM;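 active = luminescence count or its row- and column-corrected plate score outside the 99.7% band of the plate's sample wells, on either side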
D1 mod confirm – D1 receptor positive allosteric modulators, retest, confirmation, cell-based, HEK293 D1, CRE-luciferase, duplicate; shares compounds with D1 mod; luminescence at 10 µM; dopamine EC30 potentiation; active compounds read high; 2,200 compounds, 88% hits;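 active = luminescence in either of two replicates above the same-plate mean plus 3 SD of the low-dose dopamine control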
D1 ag no DA – D1 receptor agonism without dopamine, confirmation, mechanism study for D1 allosteric modulator project, cell-based, HEK293 D1, CRE-luciferase, secondary assay 1; luminescence at 10 µM; 1,900 compounds, 0.8% hits; shares compounds with D1 mod; luminescence, no dopamine; active compounds read high; in the data active = luminescence above about 3900
Isoprot counter – counter-screen for D1 modulators: isoproterenol response in HEK293 cells; luminescence at 10 µM; shares compounds with D1 mod; HEK293 D1 CRE-luciferase, isoproterenol EC30 counter-screen; active compounds read high; 2,200 compounds, 63% hits;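 active = luminescence in either replicate above plate mean of wells with a partly effective reference agonist dose plus 3 SD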;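 also: isoproterenol raises cAMP through native beta-adrenoceptor Gs so signal bypasses D1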
Numbers without * were called inactive; / = no result given.

SMILES	MMP-13 inhibitor	AP complement	Candida biofilm	hDAT+cocaine	D1 mod	D1 mod confirm	D1 ag no DA	Isoprot counter
CCOc1cc(N2CCOCC2)c(OCC)cc1NC(=O)Cc1ccc(OC)c(OC)c1	1	1	0	/	2.2	/	/	/
COc1ccc2c(c1OC)C(=O)N(c1cccc(C)c1)C2=O	0	18	/	-0.41	4.6*	10596*	1716	4244*
COC(=O)c1ccccc1NC(=O)NCc1ccc2c(c1)OCO2	0	23	7	-0.021	1	/	/	/
CCN(CC)c1ccc(NC(=O)c2ccco2)c(C)c1	1	14	4	-0.73	-0.079	/	/	/
CCOC(=O)c1c(CC(C)C)csc1NC=O	4	17	-4	1	17*	12684*	1528	4296*
CN(C)/C=N/c1cc(=O)[nH]c(=O)n1C	/	/	/	-0.39	/	/	/	/
CCOC(=O)N1CCN(C(=O)C(C)(C)Oc2ccc(Cl)cc2)CC1	3	11	8	0.81	1.9*	7408*	1572	2568
CCC(=O)N1CCc2cc(Br)cc(S(=O)(=O)N3CCCCCC3)c21	4	10	4	-0.0079	1	/	/	/
N#Cc1c2n(c3c(=O)n(Cc4ccc(Cl)cc4)cnc13)CCCCC2	-3	19	-3	1.3	11*	13432*	1956	4660*
CCOc1ccc(C(=O)OCC(=O)NCc2ccco2)cc1OCC	4	1	7	0.63	7.7*	12216*	1596	3744*
CCCCn1nnnc1SCC(=O)Nc1ccc(N(C)C)cc1	/	/	5	-0.87	/	/	/	/
Cc1c(C(=O)OC(C)C)nnn1-c1nonc1N	/	/	-4	-0.0037	/	/	/	/
Cc1cc(SCC(=O)N2CCC(c3noc4ccc(F)cc34)CC2)nc2ccccc12	1	3	5	2	3.7*	6804*	1500	2672
CC(c1ccccc1)N1C(=O)CC(Sc2ncccc2C(=O)O)C1=O (stereo unspecified)	2	12	3	-0.43	-0.36	/	/	/
CC(C)(C)[C@]1(O)CCN2C[C@H]3c4ccccc4CCc4cccc(c43)[C@@H]2C1	/	/	/	1.4	/	/	/	/
O=c1c2ccccc2[nH]c(=S)n1Cc1cccnc1	6	2	2	1.1	1.9	/	/	/
CCOC(=O)c1oc2ccccc2c1CN1CCN(C(=O)c2ccccc2)CC1	4	9	3	2.8*	6.9*	17092*	1488	7972*
C/C(CCc1oc2ccccc2c1-c1ccc(C)o1)=N/O	-2	3	-1	0.17	7.2*	9460*	1544	3964
CCCCCC(=O)Cc1cc(O)cc2c1C(=O)Oc1cc(O)c(C(=O)O)c(CCCCC)c1O2	/	/	/	0.79	/	/	/	/
COc1ccccc1NC(=O)c1sc2ncn(Cc3ccccc3C)c(=O)c2c1C	/	/	/	0.46	/	/	/	/
NC(=O)c1cnn2c(C(F)(F)F)cc(-c3ccc(F)cc3)nc12	-14	-12	3	-0.14	2.5*	10756*	1664	4224*
Cn1c(=O)[nH]c(=O)c2c1nc(Sc1ccccc1)n2CCc1ccccc1	1	-1	-1	1	9.2*	20140*	1684	6588*
Cc1cc(=O)n(CC=C(Cl)Cl)c2ccccc12	-4	-5	0	-1.5	2.9*	7272*	1672	2656
CCn1c2ccccc2c2nnc(SCCCn3c(=O)[nH]c4ccccc43)nc21	1	5	7	0.42	9.6*	10684*	1736	3096
CCC1=C(OC(=O)N(CC)CC)N2C(=O)OC(=NCCc3c[nH]c4ccccc34)[C@]2(Cc2ccccc2)[C@H]2C1=CC[C@H]1C(=O)N(CC)C(=O)[C@H]12	/	/	/	-1.1	/	/	/	/
SMILES	MMP-13 inhibitor	AP complement	Candida biofilm	hDAT+cocaine	D1 mod	D1 mod confirm	D1 ag no DA	Isoprot counter
CCOc1ccc(C2=Nn3c(nnc3-c3ccccc3OC)SC2)cc1	1	/	/	0.25	28*	21740*	/	15468*
C/C(CCc1oc2c(Br)cc(Br)cc2c1-c1ccc(C)o1)=N\O	/	/	-3	-0.092	/	/	/	/
C/C=C/Cn1c(N2CCCCCC2)nc2c1c(=O)[nH]c(=O)n2C	-3	/	11	/	15*	16408*	1784	5480*
N#C/C(=C\c1ccc(Cl)cc1)c1nc2ncccc2[nH]1	/	/	/	-0.077	/	/	/	/
N#CC1=C(N)N=C(SCc2cccc3ccccc23)C(C(N)=O)C12CCCCC2 (stereo unspecified)	/	/	/	0.79	/	/	/	/
CCOc1ccc(C2CC(c3cccc(OC)c3)n3nc(N)nc3N2)cc1 (stereo unspecified)	-2	24	1	1.1	1.8	/	/	/
O=C(NCc1ccc(OC(F)(F)F)cc1)c1cc(-c2ccccc2)nn1CC1CC(c2cccnc2)=NO1 (stereo unspecified)	/	/	/	-0.99	/	/	/	/
CCOc1ccccc1-c1nc(SCC(=O)O)n[nH]1	-1	-13	5	0.012	3.8*	5488	1396	2648
COc1ccc(Cl)cc1NC(=O)C(C)Sc1n[nH]c(N)n1 (stereo unspecified)	/	/	-4	0.011	/	/	/	/
CC1=CC(C)(C)N2C(=O)C3(C(C#N)=C(N)OC4=C3C(=O)CCC4)c3c(C)c(C)cc1c32 (stereo unspecified)	2	15	/	-0.4	-1	/	/	/
CCn1cnc2scc(-c3ccccc3)c2c1=O	1	17	-2	0.75	15*	14788*	/	3448*
COc1ccccc1-c1nnc2n1N=C(c1ccc(O)c(O)c1)CS2	4	/	10	-1.8	23*	21320*	/	12092*
COC(=O)Cc1[nH]nc2c1C(c1c[nH]c3ccccc13)C(C#N)=C(N)O2 (stereo unspecified)	8	11	8	-1.6	8*	10912*	/	3492*
Cc1cccc(Cc2c(C)nc3c(C(=O)NCc4ccco4)cnn3c2C)c1	-50	17	-1	0.22	3.9*	8112*	1484	2704
O=C(NCCc1c[nH]c2ccccc12)C1CCC(Cn2c(=S)[nH]c3ccccc3c2=O)CC1 (stereo unspecified)	/	/	3	1	/	/	/	/
NC(Cc1c[nH]c2ccccc12)C(=O)Nc1ccccc1 (stereo unspecified)	/	/	/	1.5	/	/	/	/
CC1(C)CC(=O)C(CCC(=O)c2ccccc2)C(C)(C)N1 (stereo unspecified)	-1	-8	4	0.099	4.7*	4348	1672	2280
Cn1c(Cn2c(=O)sc3ccccc32)nnc1SCC(=O)N1CCOCC1	1	23	14	-1.2	5.1*	8076*	1508	2340
CCC(C(=O)OCC(=O)Nc1c(C)n(C)n(-c2ccccc2)c1=O)c1ccccc1 (stereo unspecified)	-3	11	8	0.41	-0.022	/	/	/
Brc1ccc(-c2noc3c2-c2nc(-c4ccccc4)sc2CC3)cc1	/	/	/	-2.9	/	/	/	/
